Results as given in the array DNA melting data of Ke et al. (doi:10.1101/2024.01.08.574731).

How the values were obtained:
[1] = folding enthalpy; higher = less favourable; fluorescence melt of hairpins on a sequencing array, two-state fit; settings: sodium 0.088 M
Method in brief: (§1)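 Two-state fits, bootstrapped, provided melting temperature and folding enthalpy from Cy3 fluorescence normalised to pre-quench Cy3 and to control constructs. Library hairpins with annealed Cy3 and quencher oligos were imaged on a sequenced MiSeq flow cell in 50 mM Na-HEPES pH 8.0, 25 mM NaCl, at 2.5 °C intervals up to 60 °C. Four replicates were combined with inverse-variance weighting. A 9.35 °C upward shift was applied to fitted temperatures to match UV melts.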

[2] = melting temperature; fluorescence melt of hairpins on a sequencing array, two-state fit, raised by 9.35 °C to match UV melts; settings: sodium 0.088 M
Method in brief: as §1

Sequence	folding enthalpy [1]	Tm [2]
GGATACGGAAACGTACCC ((.((((....)))).))	-21.1 kcal/mol	43.3 °C
GCAAGGCGAAAGCCTCGC ((.((((....)))).))	-18.4 kcal/mol	59.3 °C
GGCTTAGGAAACTAAGCC (((((((....)))))))	-48.5 kcal/mol	62.9 °C
GCATGGCGAAAGCACTGC (((..((....))..)))	-20.6 kcal/mol	46.3 °C
GCATAAGAAATTATGC ((((((....))))))	-28.6 kcal/mol	46.3 °C
GATCATGCCCATGATC ((((((....))))))	-43 kcal/mol	53.5 °C
GATCAGGGACTGATC ((((((...))))))	-39.5 kcal/mol	59.6 °C
GATCTGCATTCAGATC ((((((....))))))	-39.6 kcal/mol	48.9 °C
GGATTACGAAAGTACTCC (((.(((....))).)))	-27.9 kcal/mol	41.1 °C
GCAGGAGGAAACTCCCGC ((.((((....)))).))	-24.1 kcal/mol	45.8 °C
GGCGCTGGAAACAGCACC ((.((((....)))).))	-29.7 kcal/mol	54.8 °C
GAGTGCCGAAAGGCTCTC (((.(((....))).)))	-25.6 kcal/mol	56.4 °C
GGGTCTCCGAAAGGACCC (((..(((....))))))	-26.5 kcal/mol	51.4 °C
GATCTGTTTCCAGATC ((((((....))))))	-34.9 kcal/mol	49.3 °C
GCCATCTCGAAAGAGGGC (((..(((....))))))	-35.2 kcal/mol	48.9 °C
GACATACGAAAGTAGGTC (((.(((....))).)))	-39.1 kcal/mol	52.7 °C
TTGAGGAAACTCAA (((((....)))))	-15.6 kcal/mol	35.3 °C
GTAAGCCGAAAGGCCTAC (((.(((....))).)))	-13.7 kcal/mol	39.4 °C
GACCAGCGAAAGCTTGTC (((.(((....))).)))	-24 kcal/mol	47.8 °C
GGAAAAGGAAACTTTTTC (.(((((....))))).)	-20.6 kcal/mol	33 °C
GGTCGCGAAAGCGTAACC ((((((....)))..)))	-15 kcal/mol	47.2 °C
GCGACGTCTCGC ((((....))))	-13.3 kcal/mol	54.2 °C
GGTCCGGGAAACTGGGCC ((.((.(....).)).))	-35.4 kcal/mol	51.7 °C

Sequence	folding enthalpy [1]	Tm [2]
GGGCCGGGAAACCGACCC (((.(((....))).)))	-43.9 kcal/mol	57.5 °C
GATCTGTTACAGATC ((((((...))))))	-36.3 kcal/mol	50.5 °C
GCTAAGGGAAACCTCAGC (((.(((....))).)))	-27.4 kcal/mol	34.2 °C
GAGTGTGGAAACATGCTC (((..((....))..)))	-31.2 kcal/mol	38.7 °C
GCTATCGAAAGATCAGC ((((((....))).)))	-20.6 kcal/mol	38.2 °C
GATCATCCGATGATC ((((((...))))))	-33.3 kcal/mol	46.8 °C
GTCAACTCGAAAGAGGAC (((..(((....))))))	-20.3 kcal/mol	33.2 °C
GTGATCGAAAGATAACAC ((((((....)))..)))	-23.6 kcal/mol	34.5 °C
GTTTTTGGAAACAAAAGC (.(((((....))))).)	-29.6 kcal/mol	35.6 °C
GATCCGAAGTCGGATC ((((((....))))))	-39.9 kcal/mol	56.2 °C
GATCTACTGCTAGATC ((((((....))))))	-26.1 kcal/mol	40.1 °C
GTGCATGGAAACATGTGC (..((((....))))..)	-25 kcal/mol	43 °C
GAGGAGGCGAAAGCCCTC (((..(((....))))))	-14.1 kcal/mol	44.1 °C
GGCTGGGGAAACCCGGTC (.(.(((....))).).)	-28.5 kcal/mol	46.1 °C
GATCAAACGGTTGATC ((((((....))))))	-36 kcal/mol	44.2 °C
GCCTTCGGAAACGGAGGC ((((.((....)).))))	-40.4 kcal/mol	58.6 °C
GGCACCGAAAGGTCCGCC ((((((....)))..)))	-20.4 kcal/mol	55.2 °C
GCCTTCCCGAAAGGGGGC (((..(((....))))))	-17.2 kcal/mol	47.7 °C
GTAGCTGCGAAAGCATAC (((..(((....))))))	-10.1 kcal/mol	31.3 °C
GCCTTAACGAAAGTTGGC (((..(((....))))))	-26.5 kcal/mol	43.7 °C
GATCGAACCCTCGATC ((((((....))))))	-39.5 kcal/mol	50.2 °C
GCCTAGGCGAAAGCCGGC (((..(((....))))))	-13.3 kcal/mol	65.8 °C
GATCCGTTAGCGGATC ((((((....))))))	-39.9 kcal/mol	60.8 °C

Sequence	folding enthalpy [1]	Tm [2]
GCGTATACACGC ((((....))))	-22.8 kcal/mol	53.6 °C
GATCATGCGCATGATC ((((((....))))))	-57.1 kcal/mol	57.2 °C
GTTTAAGGAAACTTGAAC (((.(((....))).)))	-18.5 kcal/mol	35 °C
GATCATCTCTATGATC ((((((....))))))	-38.9 kcal/mol	47.1 °C
GTTGCTGGAAACAGCGAC ((.((((....)))).))	-39.6 kcal/mol	54.3 °C
GTGAACGAAAGTTCGCAC ((((((....)))..)))	-16.4 kcal/mol	51.3 °C
GATATGGCGAAAGCCATC (((..(((....))))))	-7.03 kcal/mol	34.2 °C
GAAAGCGAAAGCTGGTTC ((((((....)))..)))	-9.59 kcal/mol	29.3 °C
GGCCAGGGAAACCCGGCC ((((.((....)).))))	-40.9 kcal/mol	62.1 °C
GATCATCAAATGATC ((((((...))))))	-25.1 kcal/mol	41.1 °C
GCGCGGACGAAAGTCCGC (((..(((....))))))	-5.59 kcal/mol	63.7 °C
CAACTGAAAAGTTG (((((....)))))	-22.1 kcal/mol	46.2 °C
GTGGCTGGAAACAGCCGC (.(((((....))))).)	-17.4 kcal/mol	63 °C
GATCGCTCTTGCGATC ((((((....))))))	-38.9 kcal/mol	68 °C
GATCATGTCAATGATC ((((((....))))))	-40 kcal/mol	56.9 °C
GATCTAACGTAGATC ((((((...))))))	-24.5 kcal/mol	36.1 °C
GCCTGCGAAAGCATCGGC ((((((....)))..)))	-19.1 kcal/mol	47.2 °C
GAAGACCCGAAAGGGTTC (((..(((....))))))	-8.91 kcal/mol	32.6 °C
GCGACACGAAAGTGCGC (((.(((....))))))	-22.7 kcal/mol	63.9 °C
GCGTTGCGAAAGCGCCGC (((..((....))..)))	-14.8 kcal/mol	58.4 °C
GCGCCGCGAAAGCCCCGC (((..((....))..)))	-17.7 kcal/mol	39 °C
GGGCTCGAAAGAGAACCC ((((((....)))..)))	-19.5 kcal/mol	45.2 °C
GATCCAAACCTGGATC ((((((....))))))	-40.8 kcal/mol	49.8 °C

Sequence	folding enthalpy [1]	Tm [2]
GTTGACACGAAAGTGAAC (((..(((....))))))	-14.2 kcal/mol	34.1 °C
GAATGCGAAAGCAGTTC ((((((....))).)))	-13.9 kcal/mol	41.8 °C
GAGTGCGAAAGCATCCTC ((((((....)))..)))	-10.2 kcal/mol	33 °C
GCCATGGGAAACTATGGC (((((.(....).)))))	-37.4 kcal/mol	52.5 °C
GCAAGAGGAAACTTTTGC ((((.((....)).))))	-26 kcal/mol	39 °C
GGCGTGGGAAACTGCGCC ((((..(....)..))))	-52.5 kcal/mol	55.7 °C
GAACAGGGAAACCCGTTC ((((.((....)).))))	-24.4 kcal/mol	41.8 °C
GATCGCACATGCGATC ((((((....))))))	-39.8 kcal/mol	68.3 °C
GCCACTTCGAAAGAAGGC (((..(((....))))))	-13 kcal/mol	35.5 °C
GATCTTGGAAACAAGACC (.(((((....))))).)	-17.4 kcal/mol	35.2 °C
GATATACGAAAGTAGATC (((.(((....))).)))	-31.1 kcal/mol	44.1 °C
GCCCGTGGAAACGTGGGC ((((..(....)..))))	-31.2 kcal/mol	54.9 °C
GCAGACGAAAGTCCTGC ((((((....))).)))	-23.8 kcal/mol	52.9 °C
GATAGCCGAAAGGCAATC (((.(((....))).)))	-19.1 kcal/mol	46 °C
ATCTTGAAAAAGAT (((((....)))))	-9.95 kcal/mol	32.9 °C
GTTTGCGGAAACGTGAAC (((..((....))..)))	-30.7 kcal/mol	41.2 °C
GATCTCTTGGGAGATC ((((((....))))))	-40.4 kcal/mol	54 °C
CGCATCGGAAACGAAGCG (((.(((....))).)))	-31.2 kcal/mol	51.7 °C
GATCGCACAAGCGATC ((((((....))))))	-37 kcal/mol	69.3 °C
GATCATACAGATGATC ((((((....))))))	-35.8 kcal/mol	44.4 °C
GCGAACGAAAGTTACCGC ((((((....)))..)))	-22.1 kcal/mol	37.7 °C
GTGCGCCGAAAGGCCAC (((.(((....))))))	-21.3 kcal/mol	58.6 °C
GGCTTTGGAAACAAGGCC (((.(((....))).)))	-40.5 kcal/mol	51.6 °C
